Results taken from publication PMC10373209 (ACS Omega, 2023).
Entries after “also recorded” stand apart in the source; their conditions may differ. Blank lines part the entries; values can stand above or below the compound they belong to.

Experiments:
SRP-ΔΔΔΔ (ΔΔΔΔpdr) = assay: Yeast growth inhibition dose-response, SRP-ΔΔΔΔ; type: cell-based, Saccharomyces cerevisiae; details: 1–128 μM range
How it was run: (§1)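 S. cerevisiae haploid MATa deletion strains (wild-type reference BY4741) were grown in YPD at 25 °C. In a broth microdilution assay, an inoculum of OD620 0.001 (~25,000 cells/mL) was exposed to test compound at 1–128 μM in 1:2 serial dilutions. The zero control was eight technical replicates of 1% (v/v) DMSO.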

[1] = molecular target: M-MLV Reverse Transcriptase (RT-MMLV) (Moloney murine leukemia virus, UniProt P03355); assay: Retrotranscription inhibition; type: biochemical, myeloid murine leukemia virus
Δrad9 Δrad52 (ΔΔrad) = assay: Yeast growth inhibition dose-response, Δrad9 Δrad52; type: cell-based, Saccharomyces cerevisiae; details: for cytotoxicity in ΔΔrad (in words): 1–128 μM range; for DNA damage in S. cerevisiae (in words): inferred from hypersensitivity of Δrad9 Δrad52
How it was run: as §1

Taq DNA polymerase = Taq DNA polymerase (Thermus aquaticus, UniProt P19821); assay: Taq DNA polymerase inhibition; type: biochemical; details: for inhibitory activity against Taq DNA polymerase (in words): PCR assay
Taq DNA polymerase, sequence (P19821 whole entry): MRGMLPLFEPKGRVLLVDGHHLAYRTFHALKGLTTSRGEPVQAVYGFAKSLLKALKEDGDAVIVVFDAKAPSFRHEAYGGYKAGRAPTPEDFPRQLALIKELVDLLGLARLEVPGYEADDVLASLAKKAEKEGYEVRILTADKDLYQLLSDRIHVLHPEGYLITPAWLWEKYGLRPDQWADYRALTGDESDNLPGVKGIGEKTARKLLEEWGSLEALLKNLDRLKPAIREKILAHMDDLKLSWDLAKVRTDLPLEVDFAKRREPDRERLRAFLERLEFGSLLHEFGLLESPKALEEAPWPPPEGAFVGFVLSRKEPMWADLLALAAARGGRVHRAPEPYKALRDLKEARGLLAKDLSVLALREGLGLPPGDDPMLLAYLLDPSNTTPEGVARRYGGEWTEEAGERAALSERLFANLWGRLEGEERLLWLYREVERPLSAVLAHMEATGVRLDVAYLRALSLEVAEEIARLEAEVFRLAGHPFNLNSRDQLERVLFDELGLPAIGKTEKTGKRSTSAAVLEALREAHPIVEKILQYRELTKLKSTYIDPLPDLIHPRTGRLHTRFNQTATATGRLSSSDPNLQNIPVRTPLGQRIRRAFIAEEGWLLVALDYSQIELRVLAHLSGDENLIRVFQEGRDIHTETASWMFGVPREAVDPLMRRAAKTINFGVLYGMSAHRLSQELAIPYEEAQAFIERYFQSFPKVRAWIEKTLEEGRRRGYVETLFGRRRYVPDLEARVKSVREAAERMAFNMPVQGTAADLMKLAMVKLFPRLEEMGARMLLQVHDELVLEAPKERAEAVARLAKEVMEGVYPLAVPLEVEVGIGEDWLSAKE

activity in RT-PCR assay (in words) [1]: did not show activity
Structure (SMILES): O=c1cc(OCCCC2CO2)c2ccccc2o1 (stereo not drawn) [Compound 5a, 4-(3-(Oxiran-2-yl)propoxy)-2H-chromen-2-one]
cytotoxicity in ΔΔrad (in words) (Δrad9 Δrad52 (ΔΔrad)): Cytotoxicity was observed
DNA damage in S. cerevisiae (in words) (Δrad9 Δrad52 (ΔΔrad)): showed DNA damaging activity

activity in RT-PCR assay (in words) [1]: without activity
Structure (SMILES): O=c1ccc2ccc(OCCC3CO3)cc2o1 (stereo not drawn) [Compound 5b, 7-(2-(Oxiran-2-yl)ethoxy)-2H-chromen-2-one]
cytotoxicity in ΔΔrad (in words) (Δrad9 Δrad52 (ΔΔrad)): Cytotoxicity was observed
DNA damage in S. cerevisiae (in words) (Δrad9 Δrad52 (ΔΔrad)): caused DNA damage; also recorded: showed DNA damaging activity

More lines, now with the values behind:

Structure (SMILES): C=CCCCOc1ccc2ccc(=O)oc2c1 [Compound 4c, 7-(Pent-4-en-1-yloxy)-2H-chromen-2-one]
cytotoxicity in ΔΔΔΔpdr strain (in words) (SRP-ΔΔΔΔ (ΔΔΔΔpdr)): cytotoxic

Structure (SMILES): C=CCCOc1ccc2ccc(=O)oc2c1 [Compound 4b, 7-(But-3-en-1-yloxy)-2H-chromen-2-one]
cytotoxicity in ΔΔΔΔpdr strain (in words) (SRP-ΔΔΔΔ (ΔΔΔΔpdr)): cytotoxic

Structure (SMILES): CCCCCCOc1ccc2ccc(=O)oc2c1 [Compound 6b, 7-(Hexyloxy)-2H-chromen-2-one]
cytotoxicity in ΔΔΔΔpdr strain (in words) (SRP-ΔΔΔΔ (ΔΔΔΔpdr)): cytotoxic

Structure (SMILES): CC(=O)Oc1ccc2c(CSC(C)=O)cc(=O)oc2c1 [Compound 3c, 4-((Acetylthio)methyl)-2-oxo-2H-chromen-7-yl acetate]
IC50 (Taq DNA polymerase): 48.2 ± 1.2 µM

Structure (SMILES): CCCCCCCOc1ccc2ccc(=O)oc2c1 [Compound 6c, 7-(Heptyloxy)-2H-chromen-2-one]
cytotoxicity in ΔΔΔΔpdr strain (in words) (SRP-ΔΔΔΔ (ΔΔΔΔpdr)): cytotoxic

Structure (SMILES): CC(=O)Oc1ccc2oc(=O)cc(CSC(C)=O)c2c1 [Compound 3g, 4-((Acetylthio)methyl)-2-oxo-2H-chromen-6-yl acetate]
inhibitory activity against Taq DNA polymerase (in words) (Taq DNA polymerase): without activity; also recorded: did not show in vitro activity
cytotoxicity in ΔΔΔΔpdr strain (in words) (SRP-ΔΔΔΔ (ΔΔΔΔpdr)): cytotoxic

Structure (SMILES): CC(=O)OC[C@@H]1OC(Oc2ccc3ccc(=O)oc3c2)C(OC(C)=O)[C@H](OC(C)=O)C1OC(C)=O (stereo partly drawn) [Compound 7c, (2S,4R)-2-(Acetoxymethyl)-6-((2-oxo-2H-chromen-7-yl)oxy)tetrahydro-2H-pyran-3,4,5-triyl triacetate]
cytotoxicity in ΔΔΔΔpdr strain (in words) (SRP-ΔΔΔΔ (ΔΔΔΔpdr)): cytotoxic

Structure (SMILES): O=c1cc(CCl)c2cc(O)ccc2o1 [Compound 2b, 4-(Chloromethyl)-6-hydroxy-2H-chromen-2-one]
inhibitory activity against Taq DNA polymerase (in words) (Taq DNA polymerase): low or null in vitro activity

Structure (SMILES): O=c1cc(CCl)c2c(O)cc(O)cc2o1 [Compound 2d, 4-(Chloromethyl)-5,7-dihydroxy-2H-chromen-2-one]
IC50 (Taq DNA polymerase): 20.7 ± 2.1 µM

Structure (SMILES): CC(=O)SCc1cc(=O)oc2ccc(O)cc12 [Compound 3e, S-((6-Hydroxy-2-oxo-2H-chromen-4-yl)methyl) ethanethioate]
IC50 (Taq DNA polymerase): 188 ± 19.4 µM

Structure (SMILES): O=c1cc(CCl)c2ccc(O)c(O)c2o1 [Compound 2c, 4-(Chloromethyl)-7,8-dihydroxy-2H-chromen-2-one]
IC50 (Taq DNA polymerase): 142 ± 3.4 µM

Structure (SMILES): CCCCOc1ccc2ccc(=O)oc2c1 [Compound 6a, 7-Butoxy-2H-chromen-2-one]
cytotoxicity in ΔΔΔΔpdr strain (in words) (SRP-ΔΔΔΔ (ΔΔΔΔpdr)): cytotoxic

Structure (SMILES): O=c1ccc2ccc(OCCCC3CO3)cc2o1 (stereo not drawn) [Compound 5c, 7-(3-(Oxiran-2-yl)propoxy)-2H-chromen-2-one]
cytotoxicity in ΔΔrad (in words) (Δrad9 Δrad52 (ΔΔrad)): Cytotoxicity was observed
DNA damage in S. cerevisiae (in words) (Δrad9 Δrad52 (ΔΔrad)): caused DNA damage; also recorded: showed DNA damaging activity

Structure (SMILES): O=c1cc(CCl)c2ccc(O)cc2o1 [Compound 2a, 4-(Chloromethyl)-7-hydroxy-2H-chromen-2-one]
inhibitory activity against Taq DNA polymerase (in words) (Taq DNA polymerase): low or null in vitro activity

Structure (SMILES): COc1ccc2oc(=O)cc(CSC(C)=O)c2c1 [Compound 3f, S-((6-Methoxy-2-oxo-2H-chromen-4-yl)methyl) ethanethioate]
inhibitory activity against Taq DNA polymerase (in words) (Taq DNA polymerase): absence of activity

Structure (SMILES): CC(=O)SCc1cc(=O)oc2cc(O)ccc12 [Compound 3d, S-((7-Hydroxy-2-oxo-2H-chromen-4-yl)methyl) ethanethioate]
IC50 (Taq DNA polymerase): 143 ± 4.22 µM
